Assay outcomes (PubChem BioAssay)
NTR1 ag = NTR1 (human) agonism; NTR1-U2OS beta-arrestin-GFP spot imaging, agonist mode; P30989; hit rate 0.17% among 330,000; activation, % at 20 µM; AID 493036;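 active = activation at or above 40% of the spot to cytoplasm intensity ratio, with at least 20 cells analyzed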
MC4R barr agon = agonists of human melanocortin 4 receptor (MC4R) beta-arrestin. P32245. U2OS MC4R beta-arrestin complementation, luminescence; percent of melanotan II response, DMSO zero. activation, % at 8.9 µM. hit rate 0.98% among 360,000;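 active = activation above a per-plate cutoff, the mean activation of sample wells on that plate plus 3 SD, cut at about 8% in these data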
TLR9-MyD88 inh = blocks human TLR9 binding to MyD88. Q9NR96+Q99836. CHO BLA complementation TLR9-MyD88, CCF4 FRET ratio. inhibition, % at 4.98 µM. hit rate 0.21% among 340,000. AID 504734;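 active = inhibition above the mean over all tested compounds plus 3 SD, cut at about 21% in these data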
TLR4-MyD88 BLA = blocks binding of human TLR4 to MyD88; inhibition, % at 8.4 µM; AID 861; hit rate 0.18% among 200,000; HeLa CL3-4 TLR4/MyD88 BLA complementation, FRET ratio; in the data active = inhibition above about 25%
Target sequence (O00206 whole entry, looked up): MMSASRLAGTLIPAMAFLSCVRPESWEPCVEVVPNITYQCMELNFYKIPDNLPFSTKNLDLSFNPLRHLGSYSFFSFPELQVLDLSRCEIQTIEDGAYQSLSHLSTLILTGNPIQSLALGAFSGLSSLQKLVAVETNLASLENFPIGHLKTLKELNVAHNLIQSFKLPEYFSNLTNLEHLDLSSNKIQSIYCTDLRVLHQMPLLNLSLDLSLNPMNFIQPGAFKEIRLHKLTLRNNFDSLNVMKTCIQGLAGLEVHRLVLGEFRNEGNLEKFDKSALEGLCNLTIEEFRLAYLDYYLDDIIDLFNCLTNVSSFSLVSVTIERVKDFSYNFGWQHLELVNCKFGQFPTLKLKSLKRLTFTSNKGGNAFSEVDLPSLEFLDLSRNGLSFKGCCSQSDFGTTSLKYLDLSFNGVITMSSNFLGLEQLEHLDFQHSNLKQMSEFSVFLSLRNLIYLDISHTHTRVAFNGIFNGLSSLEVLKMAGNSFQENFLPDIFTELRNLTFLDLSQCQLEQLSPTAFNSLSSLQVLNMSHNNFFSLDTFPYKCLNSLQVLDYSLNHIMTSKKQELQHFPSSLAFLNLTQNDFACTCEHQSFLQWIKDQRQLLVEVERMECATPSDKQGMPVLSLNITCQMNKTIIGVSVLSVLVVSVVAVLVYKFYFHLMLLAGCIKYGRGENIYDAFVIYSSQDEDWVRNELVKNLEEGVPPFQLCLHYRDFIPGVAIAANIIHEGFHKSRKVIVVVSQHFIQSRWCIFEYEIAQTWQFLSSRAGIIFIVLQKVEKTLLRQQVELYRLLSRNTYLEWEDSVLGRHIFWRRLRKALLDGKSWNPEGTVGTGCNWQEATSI
Target sequence (Q99836 whole entry, looked up): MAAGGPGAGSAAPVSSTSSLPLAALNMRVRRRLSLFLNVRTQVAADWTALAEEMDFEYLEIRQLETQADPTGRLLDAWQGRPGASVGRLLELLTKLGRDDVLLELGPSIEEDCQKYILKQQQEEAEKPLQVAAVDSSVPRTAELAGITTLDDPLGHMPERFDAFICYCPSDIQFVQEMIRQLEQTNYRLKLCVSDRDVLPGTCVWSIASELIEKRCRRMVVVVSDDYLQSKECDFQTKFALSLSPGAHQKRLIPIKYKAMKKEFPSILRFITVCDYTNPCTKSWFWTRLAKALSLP
NOD2 RIPK2 PPI = inhibitors of human NOD2-RIPK2 interaction. hit rate 0.38% among 360,000. CHO BLA complementation NOD2-RIPK2, CCF4 ratio. inhibition, % at 4.98 µM. AID 624267. O43353; in the data active = inhibition above about 21%
MC4R antagonist = human MC4R antagonism in cAMP assay; MC4R-expressing cells, MTII-stimulated cAMP, LANCE TR-FRET; inhibition, % at 6.5 µM; hit rate 0.48% among 360,000;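 active = inhibition above its plate's cutoff, the mean of tested wells on that plate plus 3 SD, cut at about 29% in these data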
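Material – human MC4R-expressing U2OS cells · Repeats – no replicates · Detection – TR-FRET with Eu-cAMP and labeled anti-cAMP, 671 nm · Times – compound 30 min, challenge 1 h, detection 1 h · Compound – single nominal compound dose of 6.5 µM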
cAMP nonselect = U2OS forskolin cAMP inhibition counter-screen; shares compounds with MC4R antagonist; parental U2OS, LANCE TR-FRET; inhibition, % at 6.5 µM; hit rate 26% among 1,600; AID 602193;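 active = mean inhibition over triplicates above the low-control well mean plus 3 SD, set per campaign, cut at about 13% in these data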;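 also: signal is single emission at 671 nm which falls as cellular cAMP rises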
MC4R cAMP antag = human MC4R cAMP antagonism confirmation | inhibition, % at 6.5 µM | shares compounds with MC4R antagonist | AID 602195 | hit rate 27% among 1,600 | MC4R-expressing cells, MTII-stimulated cAMP, TR-FRET; in the data active = inhibition above about 29%
A number is an active result. Sampled rows, rich in hits. Any-hit rate of the full collection: about 1.9%.

Brc1cc(-c2ccccc2)nc(-c2ccccc2)n1 was read as NTR1 ag inactive, MC4R barr agon inactive, NOD2 RIPK2 PPI inactive, MC4R antagonist 36, cAMP nonselect 18 and MC4R cAMP antag 36.
For Cc1cc(OCC(=O)OCC(=O)N2c3ccccc3NC(=O)C2(C)C)ccc1Cl the results were NTR1 ag inactive, MC4R barr agon inactive, TLR9-MyD88 inh inactive, NOD2 RIPK2 PPI inactive and MC4R antagonist inactive.
For CCN(CC)S(=O)(=O)c1cccc(NC(=O)CC2CCCC2)c1 the results were NTR1 ag inactive, MC4R barr agon inactive, TLR9-MyD88 inh inactive, NOD2 RIPK2 PPI inactive and MC4R antagonist inactive.
`Nc1ccc(-c2cc(-c3ccc(N)cc3)nc(-c3ccccc3)n2)cc1` gave NTR1 ag inactive, MC4R barr agon inactive, TLR9-MyD88 inh inactive, TLR4-MyD88 BLA inactive, NOD2 RIPK2 PPI inactive and MC4R antagonist inactive.
CC(NC(=O)c1cccc(S(=O)(=O)N(C)c2ccccc2)c1)c1cccnc1 (stereo not drawn) was read as NTR1 ag inactive, MC4R barr agon inactive, TLR9-MyD88 inh inactive, NOD2 RIPK2 PPI inactive and MC4R antagonist inactive.
For O=C(Cc1ccccc1)Nc1cccc(N2C(=O)C=CC2=O)c1 the results were MC4R barr agon inactive, TLR9-MyD88 inh inactive, TLR4-MyD88 BLA inactive, NOD2 RIPK2 PPI inactive, MC4R antagonist 54, cAMP nonselect 18 and MC4R cAMP antag 34.
COc1ccc2c(C#CCCO)c(-c3ccc(S(C)(=O)=O)cc3)sc2c1 was read as NTR1 ag inactive, MC4R barr agon inactive, TLR9-MyD88 inh inactive, NOD2 RIPK2 PPI inactive, MC4R antagonist 36.5, cAMP nonselect inactive and MC4R cAMP antag inactive.
For C[C@H](NC(=O)c1nc[nH]c1C(=O)N[C@@H](Cc1ccccc1)C(=O)OCc1ccccc1)C(=O)OC(C)(C)C the results were NTR1 ag inactive, MC4R barr agon inactive, TLR9-MyD88 inh inactive, NOD2 RIPK2 PPI inactive, MC4R antagonist 33.9, cAMP nonselect inactive and MC4R cAMP antag inactive.
For O=C(CCc1ccccc1)n1nc(-c2ccccc2)nc1NCc1ccco1 the results were NTR1 ag inactive, MC4R barr agon inactive, TLR9-MyD88 inh inactive, TLR4-MyD88 BLA inactive, NOD2 RIPK2 PPI inactive, MC4R antagonist 32.7, cAMP nonselect inactive and MC4R cAMP antag inactive.
Screening CCN(CC)C(=O)C(C)N(C#N)c1nc(Cl)nc(N(C)C)n1 (stereo not drawn) returned NTR1 ag inactive, MC4R barr agon inactive, TLR9-MyD88 inh inactive, TLR4-MyD88 BLA inactive, NOD2 RIPK2 PPI inactive, MC4R antagonist 43, cAMP nonselect inactive and MC4R cAMP antag inactive.
Screening COc1ccccc1CN1C[C@@H]2C[C@@H](C3=Cc4cccc(OC)c4OC3)N3CCC[C@@]23C1=O returned NTR1 ag inactive, MC4R barr agon inactive, TLR9-MyD88 inh inactive, TLR4-MyD88 BLA inactive, NOD2 RIPK2 PPI inactive, MC4R antagonist 33, cAMP nonselect inactive and MC4R cAMP antag inactive.
`O=C(NCc1ccccc1)C1c2ccccc2OCC(=O)N1Cc1ccco1` (stereo not drawn) gave NOD2 RIPK2 PPI inactive.
For O=C(Cn1cnc2c(OCc3ccccc3)ncnc21)NCCCc1ccccc1 the results were NTR1 ag inactive, MC4R barr agon inactive, TLR9-MyD88 inh inactive, NOD2 RIPK2 PPI inactive and MC4R antagonist inactive.
CCOc1ccc(NC(=O)CSc2ccccc2N)cc1 was read as NTR1 ag inactive, MC4R barr agon inactive, TLR9-MyD88 inh inactive, TLR4-MyD88 BLA inactive, NOD2 RIPK2 PPI inactive, MC4R antagonist 32, cAMP nonselect inactive and MC4R cAMP antag inactive.
For COC(=O)C[C@@H]1C[C@H]2c3cc(N(C)C)ccc3O[C@H]2[C@H](CO)O1 the results were MC4R barr agon inactive, TLR9-MyD88 inh inactive, NOD2 RIPK2 PPI inactive and MC4R antagonist inactive.
Screening C=CCn1nnnc1-c1cccc(Cl)c1 returned NTR1 ag inactive, MC4R barr agon inactive, TLR9-MyD88 inh inactive, TLR4-MyD88 BLA inactive, NOD2 RIPK2 PPI inactive, MC4R antagonist 34, cAMP nonselect inactive and MC4R cAMP antag inactive.
`O=C(COC(=O)c1ccncc1)NCCCc1ccccc1` gave NTR1 ag inactive, MC4R barr agon inactive, TLR9-MyD88 inh inactive, TLR4-MyD88 BLA inactive, NOD2 RIPK2 PPI inactive, MC4R antagonist 29.6, cAMP nonselect inactive and MC4R cAMP antag inactive.
`COc1ccc(C2/C(=C(/O)c3ccc(C)cc3)C(=O)C(=O)N2c2ccccn2)cc1OC` (stereo not drawn) gave NTR1 ag inactive, MC4R barr agon inactive, TLR9-MyD88 inh inactive, NOD2 RIPK2 PPI inactive and MC4R antagonist inactive.
Nc1cccc(N2C(=O)c3cccc4c(N)ccc(c34)C2=O)c1 was read as NTR1 ag inactive, MC4R barr agon inactive, TLR9-MyD88 inh inactive, NOD2 RIPK2 PPI inactive and MC4R antagonist inactive.
Fc1ccc(NC(=S)NC2CCN(Cc3ccccc3)CC2)cc1 was read as NTR1 ag inactive, MC4R barr agon inactive, TLR9-MyD88 inh inactive, TLR4-MyD88 BLA inactive, NOD2 RIPK2 PPI inactive and MC4R antagonist inactive.
Screening COc1ccc(Cc2nnc(NC(=O)CSc3ccc(C)cc3)s2)cc1 returned NTR1 ag inactive, MC4R barr agon inactive, TLR9-MyD88 inh inactive, TLR4-MyD88 BLA inactive, NOD2 RIPK2 PPI inactive and MC4R antagonist inactive.
For CCOc1cc(C(=O)NCC(C)(C)CNC(=O)c2cc(OCC)c(OCC)c(OCC)c2)cc(OCC)c1OCC the results were NTR1 ag inactive, MC4R barr agon inactive, NOD2 RIPK2 PPI inactive, MC4R antagonist 30, cAMP nonselect inactive and MC4R cAMP antag inactive.
CC(C)=CCc1c(O)c(CC=C(C)C)c2c(c1O)-c1cc(O)c(O)cc1CC2 was read as NTR1 ag inactive.
O=C(COc1ccccc1)N[C@@H]1c2ccccc2CC[C@H]1OCc1ccccc1 was read as NTR1 ag inactive, MC4R barr agon inactive, TLR9-MyD88 inh inactive, NOD2 RIPK2 PPI inactive and MC4R antagonist inactive.
Screening COc1cccc(C2=CC(c3ccc(N(C)C)cc3)n3ncnc3N2)c1 (stereo not drawn) returned NTR1 ag inactive and TLR4-MyD88 BLA inactive.
For COc1ccc2[nH]c3c(=S)nc[nH]c3c2c1 the results were NTR1 ag inactive, MC4R barr agon inactive, TLR9-MyD88 inh inactive, TLR4-MyD88 BLA inactive, NOD2 RIPK2 PPI inactive, MC4R antagonist 38, cAMP nonselect inactive and MC4R cAMP antag inactive.
Screening Cc1cc(C)c(NC(=O)c2cccc(NC(=O)c3ccco3)c2)c(C)c1 returned NTR1 ag inactive, MC4R barr agon inactive, TLR9-MyD88 inh inactive, NOD2 RIPK2 PPI inactive, MC4R antagonist 29.9, cAMP nonselect inactive and MC4R cAMP antag inactive.
